KCNK3 block: human KCNK3 channel inhibitors, primary screen, CHO cells, FluxOR thallium flux, B-score; FluxOR fluorescence; hits give low values; B-score at 10 µM; 0.84% of 340,000 active;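 active = B-score under library mean minus 4 SD, starting fluorescence ratio at most library mean plus 5 SD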;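 note: more negative B-score means stronger inhibition of thallium flux through KCNK3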
KCNQ1 act: potentiators or activators of KCNQ1 channel, primary screen, cell-based, thallium flux, high-throughput; B-score at 10 µM; 0.35% of 310,000 active; AID 2648, 2010; CHO-K1 KCNQ1, thallium flux FluxOR fluorescence; hits give high values;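 active = fluorescence ratio B-score, a plate-corrected score, at least three library SD, with initial intensity B-score within 5 SD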
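Material: CHO-K1 cells stably expressing KCNQ1. Medium: assay buffer for compound exposure, DMSO matched across wells. Reagent: K+/Tl+ depolarizing stimulus. Compound dosing: single-concentration screen. Times: 37 °C overnight plating, 90-min dark dye load, 20-min compound pretreatment. Technique: FluxOR Tl+ flux fluorescence.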
KCNQ1 block: inhibitors of human KCNQ1 channel, primary screen, cell-based, thallium flux, high-throughput; Potassium voltage-gated channel subfamily KQT member 1 (Homo sapiens), P51787; CHO-K1 KCNQ1, FluxOR thallium flux fluorescence; hits give high values; B-score at 10 µM; 1.3% of 310,000 active;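 active = compounds whose thallium flux B-score, printed positive for inhibition, exceeds three library SD while starting fluorescence stays within three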;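 note: channel opened by potassium depolarization with thallium stimulus after 20 min compound exposure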
KCNK9 block: KCNK9 potassium channel inhibitors, primary screen, HEK293 cells, thallium flux. FluxOR thallium flux fluorescence; hits give low values. B-score at 10 µM. 1.2% of 310,000 active;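 active = ratio B-score over 3 SD below the library mean, with starting fluorescence within 5 SD of its mean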;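 note: negative B-score means less thallium flux so channel inhibition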
hERG rescue: hERG rescue from dofetilide block, primary screen, cell-based, CHO-hERG, FluxOR thallium flux, dofetilide IC70. Voltage-gated inwardly rectifying potassium channel KCNH2 (Homo sapiens), Q12809. dofetilide IC70 present. activation (rescue from dofetilide block), less the hit threshold, % at 10 µM. 0.51% of 310,000 active. AID 1511, 2009;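 active = activation above the mean of controls blocked by dofetilide plus 5 SD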;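 note: thallium influx through hERG after potassium depolarization seen as dye fluorescence rise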
Target sequence (Q12809 whole entry, looked up): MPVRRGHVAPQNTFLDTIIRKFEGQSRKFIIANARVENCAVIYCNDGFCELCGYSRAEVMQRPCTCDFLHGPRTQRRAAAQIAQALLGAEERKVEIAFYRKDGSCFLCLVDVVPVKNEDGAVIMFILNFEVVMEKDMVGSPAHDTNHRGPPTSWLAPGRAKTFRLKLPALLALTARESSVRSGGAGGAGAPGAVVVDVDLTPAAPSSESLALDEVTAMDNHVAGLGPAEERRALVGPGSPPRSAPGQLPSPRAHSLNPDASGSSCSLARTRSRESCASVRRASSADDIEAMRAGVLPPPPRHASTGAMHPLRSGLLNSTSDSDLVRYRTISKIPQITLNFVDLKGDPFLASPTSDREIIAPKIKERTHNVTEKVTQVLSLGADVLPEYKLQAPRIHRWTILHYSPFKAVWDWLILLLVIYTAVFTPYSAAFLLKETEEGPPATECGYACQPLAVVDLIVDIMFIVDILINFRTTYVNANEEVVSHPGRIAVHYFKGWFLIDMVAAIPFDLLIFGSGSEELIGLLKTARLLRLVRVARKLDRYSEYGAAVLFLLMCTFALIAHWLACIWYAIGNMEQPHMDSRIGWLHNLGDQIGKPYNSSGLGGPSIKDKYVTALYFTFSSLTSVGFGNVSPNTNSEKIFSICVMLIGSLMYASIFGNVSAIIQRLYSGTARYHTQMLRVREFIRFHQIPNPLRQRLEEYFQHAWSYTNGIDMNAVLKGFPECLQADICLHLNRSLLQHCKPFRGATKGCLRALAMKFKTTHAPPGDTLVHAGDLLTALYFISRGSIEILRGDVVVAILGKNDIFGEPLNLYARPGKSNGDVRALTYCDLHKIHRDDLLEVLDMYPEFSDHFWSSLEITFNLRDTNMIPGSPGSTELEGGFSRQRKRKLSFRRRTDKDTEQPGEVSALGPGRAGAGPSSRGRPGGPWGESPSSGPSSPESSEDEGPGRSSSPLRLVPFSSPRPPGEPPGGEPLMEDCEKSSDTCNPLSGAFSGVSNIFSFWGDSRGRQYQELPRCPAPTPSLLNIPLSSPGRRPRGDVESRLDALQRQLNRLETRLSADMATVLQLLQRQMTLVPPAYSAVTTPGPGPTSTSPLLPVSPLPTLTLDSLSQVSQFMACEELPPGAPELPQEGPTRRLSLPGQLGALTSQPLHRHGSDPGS
Kir21 block: inhibitors of mouse Kir2.1 inward-rectifier potassium channel. HEK293-Kir2.1, FluxOR thallium flux fluorescence; hits give low values. B-score at 10 µM. 0.85% of 310,000 active. AID 1672, 2009;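 active = fluorescence ratio B-score at or below minus 3 SD of library scores, with starting-brightness B-score within 2 SD, cut at about -4.2 in these data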;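 note: channel flux triggered by added potassium and thallium sulfate stimulus; B-score of peak minus minimum fluorescence over baseline after thallium stimulus; more negative B-score means stronger Kir2.1 block with less thallium influx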
KCNQ1 block val: KCNQ1 potassium channel inhibitors, confirmation, cell-based, Tl flux, duplicate. shares compounds with KCNQ1 block. KCNQ1 cell line, FluxOR thallium flux fluorescence. inhibition, % at 10 µM. 93% of 1,600 active;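 active = primary screen active, with duplicate mean exceeding buffer control mean plus 3 SD of buffer wells, cut at about 28% in these data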
CHO Tl flux: thallium flux effects in parental CHO cells, counter-screen for KCNQ1 inhibitor project, cell-based, Tl flux; fluorescence ratio (Tl flux) at 10 µM; 21% of 1,600 active; parental CHO-K1, FluxOR thallium flux fluorescence ratio; hits give low values; zero means no signal rise above baseline; shares compounds with KCNQ1 block;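 active = mean of duplicate thallium-flux fluorescence ratios in parental host cells more than 5 SD below the buffer control mean, cut at about 0.38 in these data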;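 note: ratio is peak minus minimum fluorescence divided by baseline fluorescence; actives read low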
KCNQ1 APC inh: KCNQ1 channel inhibitors, confirmation, orthogonal assay, cell-based, automated electrophysiology. calls only at 10 µM. 20% of 490 active. KCNQ1-CHO cells, automated patch clamp current. shares compounds with KCNQ1 block. AID 624120, 2012;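 active = KCNQ1 current drop exceeding 3 SD of negative control wells, seen in both duplicate runs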;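 note: steady state current during a 2 s step from -80 to +40 mV; negative values mean current inhibition and positive values mean potentiation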
KCNQ2 inh: KCNQ2 channel inhibition, selectivity assay for KCNQ1 inhibitor project, cell-based. inhibition, % at 10 µM. 71% of 1,600 active. AID 651746, 2012. KCNQ2 cells, FluxOR thallium flux fluorescence. shares compounds with KCNQ1 block;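 active = mean percent inhibition of the KCNQ2 thallium signal more than 5 SD above the buffer-only control wells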;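 note: KCNQ2 expressed in CHO cells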
KCNQ1-KCNE1 inh: KCNQ1/KCNE1 channel inhibition, selectivity assay for KCNQ1 inhibitor project, CHO-K1 cells, thallium flux, FluxOR | FluxOR thallium flux fluorescence | AID 652147, 2013 | inhibition, % at 10 µM | shares compounds with KCNQ1 block | 77% of 1,600 active;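 active = mean percent inhibition of duplicate wells above the buffer-only control mean plus 3 SD of those controls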
Hits are given with their value; i = inactive; nt = not tested or not shown; + = active, no number. Most compounds without a hit are left out; they make up all but 3.7% or so of the library.

SMILES	KCNK3 block	KCNQ1 act	KCNQ1 block	KCNK9 block	hERG rescue	Kir21 block	KCNQ1 block val	CHO Tl flux	KCNQ2 inh	KCNQ1-KCNE1 inh	others
COc1ccc(NS(=O)(=O)c2ccc(-c3cnc(C4CC4)o3)cc2)cc1OC	i	i	8	i	i	i	85.5	i	83.0%	i
c1ccc2c(c1)OCCOCCOCCOCCOCCOc1ccccc1OCCOCCOCCO2	i	i	8	i	i	i	80.0	i	64.3%	60.5%
Cc1cccc(C(=O)OC(C)C(=O)Nc2ccc(S(=O)(=O)N3CCCC3)cc2)c1O (stereo not drawn)	i	i	10	i	i	i	136	0.38	117%	178%
CCCCC(=O)Nc1nc(C)c(-c2csc(Nc3ccccc3OC)n2)s1	i	i	i	i	i	i	nt	nt	nt	nt
O=c1[nH]c(N/N=C\c2ccc3c(c2)OCO3)nc2ccccc12	i	i	i	i	i	i	nt	nt	nt	nt
CC1CCN(CCCOc2ccc(Cl)cc2Br)CC1	i	i	6	i	i	-4.5	42	i	i	i
CC12CC3(C)CC(C)(C1)CC(C(=O)NC(=S)N1CCOCC1)(C2)C3	i	i	8	i	i	i	53	i	i	44%
CCCc1c(-c2ccc(O)cc2)nn(-c2ccc(O)cc2)c1-c1ccc(O)cc1	-8.97	i	13	i	i	i	146.5	0.254	i	+
Nc1ccc2nc(-c3ccccc3)c(-c3ccccc3)nc2c1	i	i	15	i	i	i	148	0.21	i	i
CCOC(=O)CSc1nnc(SCCN2C(=O)c3ccccc3C2=O)s1	i	i	i	i	i	i	nt	nt	nt	nt
Cc1[nH]c2ccccc2c1/C=C(\C#N)C(=O)NCc1ccccc1	i	i	i	i	i	i	nt	nt	nt	nt
CCCCn1c(N)c(N(CCC(C)C)C(=O)C2CCN(C(=O)c3ccccc3C)CC2)c(=O)[nH]c1=O	i	i	i	i	i	i	nt	nt	nt	nt
Cc1ccc(NS(=O)(=O)c2cc(C(=O)NCCSC3CCCCC3)ccc2C)cc1	i	i	i	i	i	i	nt	nt	nt	nt
Cc1ccc(C)c(NC(=O)c2cc(-c3cccnc3)nc3ccccc23)c1	i	i	7	i	i	i	62	i	97%	44%
CN(C)CCN(C(=O)c1ccc2c(c1)CCCC2)c1nc2cc3c(cc2s1)OCCO3	i	i	11	i	i	i	106	0.35	125%	121%
Cc1ccc(OCC(=O)Nc2cccc(S(=O)(=O)N3CCCCCC3)c2)cc1C	i	i	7	i	i	i	95.5	i	98.7%	65.0%	KCNQ1 APC inh=i
Cc1ccccc1NC(=O)c1cc2c(C)nc3ccccc3c2o1	i	i	i	i	i	i	nt	nt	nt	nt
COc1ccc(CNC(=O)C2CCN(C(=O)c3csc(Nc4ccc(C)cc4)n3)CC2)cc1	i	i	i	i	i	i	nt	nt	nt	nt
Cc1cc(S(=O)(=O)N2CCN(c3c(C)cccc3C)CC2)ccc1F	i	i	8	i	i	i	103	i	81%	136%	KCNQ1 APC inh=i
CN1C[C@@H]2[C@@H]3C(=O)N(C)C(=O)[C@@H]3[C@](C)(C1=O)N2C(=O)c1ccc(Br)cc1	i	nt	nt	nt	nt	nt	nt	nt	nt	nt
O=C(Nc1cccc([N+](=O)[O-])c1)NN1CCCCCC1	i	nt	nt	nt	nt	nt	nt	nt	nt	nt
CSc1cccc(CN2CCCC(CO)(Cc3cccc(Cl)c3)C2)c1 (stereo not drawn)	i	i	7	i	i	i	56	i	101%	86%
O=C(NC1CCCC1)c1cc(COc2ccc3ncccc3c2)on1	i	i	8	i	i	i	91	i	i	i	KCNQ1 APC inh=+
O=C(NCc1ccccc1)C1COc2ccccc2O1 (stereo not drawn)	i	i	i	i	i	i	nt	nt	nt	nt
O=C(Nc1ccc2ccccc2c1)C(c1ccccc1)C1CCCC1 (stereo not drawn)	i	i	15	-7.5	i	i	138	0.31	123%	167%
SMILES	KCNK3 block	KCNQ1 act	KCNQ1 block	KCNK9 block	hERG rescue	Kir21 block	KCNQ1 block val	CHO Tl flux	KCNQ2 inh	KCNQ1-KCNE1 inh	others
c1coc(CNc2nc(N3CCCCC3)nc3ccccc23)c1	i	i	9	i	i	-4.6	60	0.38	72%	62%
O=c1cc(-c2ccccc2Cl)oc2ccc([N+](=O)[O-])c(O)c12	i	i	i	i	i	i	nt	nt	nt	nt
COc1ccc(-c2cc(-c3nnc(COC(=O)c4ccc(O)cc4)o3)c3ccccc3n2)cc1OC	i	i	9	i	i	i	104	i	98%	+	KCNQ1 APC inh=i
CCOC(=O)c1c(-c2ccc(C)o2)csc1NC(=O)CSc1ncn[nH]1	i	i	i	i	i	i	nt	nt	nt	nt
CCOC(=O)C1=C(C)N(C)C(C)=C(C(=O)OCC)C1c1ccc(C(=O)OC)cc1	i	i	6	i	i	i	106	0.3	115%	151%
O=S(=O)(Oc1ccc(C(=S)N2CCOCC2)cc1)c1ccc(Cl)cc1	i	i	8	i	i	i	85	i	i	65%
CC(CNC(=O)CCC(=O)N1CCOc2ccc(Cl)cc21)c1ccccc1 (stereo not drawn)	i	i	i	i	i	i	nt	nt	nt	nt
c1ccc(C(c2ccccn2)c2ccccn2)cc1	i	i	i	i	i	i	nt	nt	nt	nt
CCSC1=C(C#N)C2(CCCCC2)C(C#N)=C(N)N1	i	i	i	i	i	i	nt	nt	nt	nt
O=C(NCC1OCCCN1S(=O)(=O)c1cc(F)ccc1F)C(=O)NC1CCCC1 (stereo not drawn)	i	i	i	i	i	i	nt	nt	nt	nt
CCCc1nc2c(s1)CCc1onc(-c3cccc([N+](=O)[O-])c3)c1-2	i	i	i	i	i	i	nt	nt	nt	nt
